The text below walks through data of the M2OR odorant receptor database.

Conditions in all cases: stereoisomer not certain
One test addresses T1, UniProt Q8VGL0.
T1 sequence (whole entry): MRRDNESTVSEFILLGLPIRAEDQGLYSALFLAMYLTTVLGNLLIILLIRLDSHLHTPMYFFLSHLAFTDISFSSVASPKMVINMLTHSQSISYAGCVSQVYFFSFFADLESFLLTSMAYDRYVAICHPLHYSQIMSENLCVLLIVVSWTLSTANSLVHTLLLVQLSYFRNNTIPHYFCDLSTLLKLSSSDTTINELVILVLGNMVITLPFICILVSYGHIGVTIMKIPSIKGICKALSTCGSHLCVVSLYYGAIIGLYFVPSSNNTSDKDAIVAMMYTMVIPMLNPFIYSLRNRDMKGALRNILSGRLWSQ
An outline of the steps: (§1)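 Whether a receptor–molecule pair is responsive (active) rests on the original authors' judgment that its measured signal was statistically different from baseline. Pairs without that judgment are non-responsive (inactive). Sources used varied assay methods, commonly transient luciferase assays in mammalian cell lines.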

Another test addresses T2, UniProt Q8VGU3.
T2 sequence (whole entry): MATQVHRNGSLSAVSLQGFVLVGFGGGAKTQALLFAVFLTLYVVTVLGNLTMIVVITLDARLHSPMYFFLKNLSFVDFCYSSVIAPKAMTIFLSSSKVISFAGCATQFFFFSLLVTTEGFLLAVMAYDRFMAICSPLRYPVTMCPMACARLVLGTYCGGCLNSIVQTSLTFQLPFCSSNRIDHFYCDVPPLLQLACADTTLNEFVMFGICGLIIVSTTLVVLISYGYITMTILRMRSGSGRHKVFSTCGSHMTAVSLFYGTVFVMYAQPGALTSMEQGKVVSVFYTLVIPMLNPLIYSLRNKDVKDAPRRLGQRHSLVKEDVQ
An outline of the steps: as §1

The next test has as its target T3, UniProt Q8VGV7.
T3 sequence (whole entry): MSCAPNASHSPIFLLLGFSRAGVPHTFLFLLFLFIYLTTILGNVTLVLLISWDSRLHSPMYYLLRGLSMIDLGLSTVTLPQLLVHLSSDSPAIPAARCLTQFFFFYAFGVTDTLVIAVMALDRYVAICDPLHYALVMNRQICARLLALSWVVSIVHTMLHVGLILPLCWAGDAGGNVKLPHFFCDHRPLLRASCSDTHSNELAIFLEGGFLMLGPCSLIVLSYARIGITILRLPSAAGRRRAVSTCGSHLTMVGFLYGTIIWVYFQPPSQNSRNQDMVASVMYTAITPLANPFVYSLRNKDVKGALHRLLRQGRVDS
The method in brief:
as §1

Another test has as its target T4, UniProt Q8VGX3.
T4 sequence (whole entry): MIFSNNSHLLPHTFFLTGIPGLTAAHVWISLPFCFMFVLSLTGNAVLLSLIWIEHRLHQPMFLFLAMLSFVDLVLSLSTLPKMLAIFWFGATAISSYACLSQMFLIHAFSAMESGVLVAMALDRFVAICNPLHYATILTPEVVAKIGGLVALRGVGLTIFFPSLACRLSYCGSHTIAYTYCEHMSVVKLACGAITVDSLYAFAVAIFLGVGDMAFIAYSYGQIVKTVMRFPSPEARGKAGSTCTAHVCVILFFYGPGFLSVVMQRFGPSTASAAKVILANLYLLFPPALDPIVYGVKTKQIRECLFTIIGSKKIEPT
The method in brief: as §1

Another test addresses T5, UniProt Q8VGX5.
T5 sequence (whole entry): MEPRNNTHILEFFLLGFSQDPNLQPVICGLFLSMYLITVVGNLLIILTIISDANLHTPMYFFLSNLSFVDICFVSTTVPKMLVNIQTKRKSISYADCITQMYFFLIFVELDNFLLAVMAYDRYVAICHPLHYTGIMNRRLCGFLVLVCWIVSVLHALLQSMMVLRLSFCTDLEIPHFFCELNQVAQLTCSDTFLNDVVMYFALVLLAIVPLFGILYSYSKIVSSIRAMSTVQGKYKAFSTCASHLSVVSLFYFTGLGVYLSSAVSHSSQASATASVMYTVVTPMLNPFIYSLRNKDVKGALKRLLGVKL
The method in brief:
as §1

Another test addresses T6, UniProt Q8VGZ2.
T6 sequence (whole entry): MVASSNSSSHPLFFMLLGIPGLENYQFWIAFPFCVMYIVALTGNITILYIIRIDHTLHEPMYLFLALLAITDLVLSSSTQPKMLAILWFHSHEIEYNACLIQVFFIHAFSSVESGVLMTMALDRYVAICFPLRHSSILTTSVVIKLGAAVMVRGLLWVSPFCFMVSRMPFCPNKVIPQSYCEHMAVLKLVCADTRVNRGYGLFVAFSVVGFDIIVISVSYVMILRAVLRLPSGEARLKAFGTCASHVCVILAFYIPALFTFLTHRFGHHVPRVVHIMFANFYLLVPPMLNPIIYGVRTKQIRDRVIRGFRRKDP
The method in brief: as §1

The target of a further test is T7, UniProt Q8VGZ7.
T7 sequence (whole entry): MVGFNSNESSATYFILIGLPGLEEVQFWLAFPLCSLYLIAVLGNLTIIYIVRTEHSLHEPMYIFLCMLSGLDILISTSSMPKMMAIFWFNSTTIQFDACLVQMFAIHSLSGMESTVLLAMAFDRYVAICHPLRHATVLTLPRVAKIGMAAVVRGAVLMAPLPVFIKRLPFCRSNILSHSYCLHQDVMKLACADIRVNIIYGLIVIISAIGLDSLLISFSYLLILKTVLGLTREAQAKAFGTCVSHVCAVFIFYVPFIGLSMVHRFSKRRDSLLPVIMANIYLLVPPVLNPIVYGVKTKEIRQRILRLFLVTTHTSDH
An outline of the steps: as §1

The target of the next test is T8, UniProt Q8VH16.
T8 sequence (whole entry): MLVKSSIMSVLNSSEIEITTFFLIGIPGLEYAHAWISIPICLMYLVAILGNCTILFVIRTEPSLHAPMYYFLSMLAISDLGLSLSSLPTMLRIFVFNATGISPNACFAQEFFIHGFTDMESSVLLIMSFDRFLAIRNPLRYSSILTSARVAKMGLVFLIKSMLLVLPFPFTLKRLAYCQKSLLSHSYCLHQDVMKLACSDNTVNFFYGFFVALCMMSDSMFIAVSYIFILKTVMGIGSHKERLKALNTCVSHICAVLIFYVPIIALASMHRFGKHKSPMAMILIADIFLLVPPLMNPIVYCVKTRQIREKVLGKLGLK
The method in brief:
as §1

The target of another test is T9, UniProt Q8VH20.
T9 sequence (whole entry): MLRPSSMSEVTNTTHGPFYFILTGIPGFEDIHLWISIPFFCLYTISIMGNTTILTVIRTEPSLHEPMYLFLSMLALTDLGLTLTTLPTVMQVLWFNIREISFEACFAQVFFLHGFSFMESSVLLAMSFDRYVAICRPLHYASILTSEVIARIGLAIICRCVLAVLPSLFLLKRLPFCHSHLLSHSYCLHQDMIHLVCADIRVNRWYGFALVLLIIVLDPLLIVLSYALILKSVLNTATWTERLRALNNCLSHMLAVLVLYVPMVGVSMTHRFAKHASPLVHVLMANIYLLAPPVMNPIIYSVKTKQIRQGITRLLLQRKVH
An outline of the steps:
as §1
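Also: active if original authors judged signal statistically different from baseline.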

As to `C=C(C)C1CC=C(C=O)CC1` (stereo unspecified), the “odorant receptor agonist call” value with UniProt Q8VGL0, with UniProt Q8VGU3, with UniProt Q8VGV7, with UniProt Q8VGX3, in the test with UniProt Q8VGX5 and with UniProt Q8VGZ2 was “inactive” each time. Besides, the “odorant receptor agonist call” value in the test with UniProt Q8VGZ7, with UniProt Q8VH16 and with UniProt Q8VH20 was “inactive” in each case.

As to `CSSC`, the “odorant receptor agonist call” value in the test with UniProt Q8VGL0, with UniProt Q8VGU3, in the test with UniProt Q8VGV7, in the test with UniProt Q8VGX3, with UniProt Q8VGX5 and with UniProt Q8VGZ2 was “inactive” each time. In addition, the “odorant receptor agonist call” value with UniProt Q8VGZ7, with UniProt Q8VH16 and in the test with UniProt Q8VH20 was “inactive” each time.

As to `O=Cc1ccc2c(c1)OCO2`, the “odorant receptor agonist call” value with UniProt Q8VGL0, with UniProt Q8VGU3, with UniProt Q8VGV7, in the test with UniProt Q8VGX3, with UniProt Q8VGZ2 and with UniProt Q8VGZ7 was “inactive” in each case. Further, the “odorant receptor agonist call” value with UniProt Q8VH16 and with UniProt Q8VH20 was “inactive” in each case. For the same compound, in the test with UniProt Q8VGX5, the “odorant receptor agonist call” value is “active”.

As to `O=CC=Cc1ccccc1`, the “odorant receptor agonist call” value in the test with UniProt Q8VGL0, with UniProt Q8VGU3, in the test with UniProt Q8VGV7, with UniProt Q8VGX3, with UniProt Q8VGX5 and with UniProt Q8VGZ2 was “inactive” in each case. In addition, the “odorant receptor agonist call” value with UniProt Q8VGZ7, with UniProt Q8VH16 and with UniProt Q8VH20 was “inactive” each time.
